Measurements taken from ChEMBL document CHEMBL2390866, “Novel pyrimidoazepine analogs as serotonin 5-HT(2A) and 5-HT(2C) receptor ligands for the treatment of obesity” (Eur J Med Chem, 2013).

Legend:
Mus musculus [1] = assay: Antiobesity activity in B6.V/J ob/ob mouse assessed as change in spleen weight at 50 mg/kg, po bid measured after 14 days (reference value: 0.097 +/- 0.052 g); type: functional
Mus musculus [2] = assay: Toxicity in B6.V/J ob/ob mouse assessed as mortality at 50 mg/kg, po bid measured after 14 days; type: organism-based; parameters: dose 50 mg/kg, route oral; settings: in vivo, 336 h
Mus musculus [3] = assay: Antiobesity activity in B6.V/J ob/ob mouse assessed as change in heart weight at 50 mg/kg, po bid measured after 14 days (reference value: 0.150 +/- 0.003 g); type: functional
[4] = Plasma concentration in Sprague-Dawley rat at 10 mg/kg, iv measured at 8 hrs; type: ADME, organism-based; parameters: dose 10 mg/kg, route intravenous
In short: (§1)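 Rats fasted 12 h, then dosed orally by gavage or by bolus tail-vein injection at 2 ml/kg. Compound given as a 5 mg/ml solution in N-methyl-2-pyrrolidone/Tween 80/water (1:2:7). Samples taken at various times (n = 5) and stored at −70 °C. Plasma deproteinized with acetonitrile containing carbamazepine internal standard, then quantified by LC-MS/MS.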

[5] = Oral bioavailability in Sprague-Dawley rat at 10 mg/kg; type: ADME, organism-based; settings: in vivo; in short: as §1
Mus musculus [6] = assay: Antiobesity activity in B6.V/J ob/ob mouse assessed as inhibition of body weight gain at 12.5 mg/kg, ip measured after 12 hrs relative to vehicle-treated control; type: functional; settings: route intraperitoneal
[7] = AUC (0 to infinity) in Sprague-Dawley rat at 10 mg/kg, po; type: ADME, organism-based; parameters: time infinity, dose 10 mg/kg, route oral; settings: plasma
Mus musculus [8] = assay: Antiobesity activity in B6.V/J ob/ob mouse assessed as change in gonadal adipose tissue weight at 50 mg/kg, po bid measured after 14 days (reference value: 3.599 +/- 0.155 g); type: functional
Homo sapiens = species on record: Homo sapiens; assay: Selectivity ratio of IC50 for human recombinant 5HT-2B receptor to IC50 for human recombinant 5HT-2C receptor
[9] = Drug excretion in Sprague-Dawley rat at 10 mg/kg, po; type: ADME, organism-based; parameters: dose 10 mg/kg, route oral; settings: in vivo, read-out: Ae; in short: as §1
[10] = Terminal half life in Sprague-Dawley rat at 10 mg/kg, iv; type: ADME, organism-based; parameters: dose 10 mg/kg, route intravenous; settings: in vivo, read-out: beta t1/2; in short: as §1
[11] = target: 5-hydroxytryptamine receptor 2A (Homo sapiens, UniProt P28223); assay: Displacement of [3H]-ketanserin from human recombinant 5HT-2A receptor expressed in CHOK1 cell membranes after 60 mins; parameters: species or system CHO-K1
In short: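 Buffer was 50 mM Tris-HCl pH 7.4 with 5 mM CaCl2 and 0.1% ascorbic acid. Test compound added at a range of concentrations.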

[12] = Plasma concentration in Sprague-Dawley rat at 10 mg/kg, iv measured at 2 hrs; type: ADME, organism-based; parameters: dose 10 mg/kg, route intravenous; in short: as §1
Mus musculus [13] = assay: Antiobesity activity in B6.V/J ob/ob mouse assessed as inhibition of food intake at 12.5 mg/kg, ip measured up to 2 hrs relative to vehicle-treated control; type: functional; settings: route intraperitoneal
In short: (§2)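 Male mice were acclimated 1 week at 23 ± 3 °C and 50 ± 20% humidity, then fasted 24 h. They were dosed once intraperitoneally with vehicle or compound: 50 mg/kg in C57BL/6, or 12.5, 25 or 50 mg/kg in B6.V-Lep^ob/J. Food intake was measured at 2, 6 and 12 h versus vehicle control.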

Mus musculus [14] = assay: Antiobesity activity in B6.V/J ob/ob mouse assessed as change in thymus weight at 50 mg/kg, po bid measured after 14 days (reference value: 0.029 +/- 0.006 g); type: functional
[15] = Drug excretion in Sprague-Dawley rat at 10 mg/kg, iv; type: ADME, organism-based; parameters: dose 10 mg/kg, route intravenous; settings: in vivo, read-out: Ae; in short: as §1
Mus musculus [16] = assay: Antiobesity activity in C57BL/6 mouse assessed as inhibition of food intake at 50 mg/kg, ip measured after 2 to 12 hrs relative to vehicle-treated control; type: functional; settings: C57BL/6, ip, route intraperitoneal; in short: as §2
Mus musculus [17] = assay: Antiobesity activity in B6.V/J ob/ob mouse assessed as inhibition of food intake at 25 mg/kg, po bid measured after 14 days relative to vehicle-treated control; type: functional; settings: 336 h
[18] = target: T1, Alpha-1A adrenergic receptor (Homo sapiens, UniProt P35348); assay: Binding affinity to adrenergic alpha1A receptor (unknown origin)
T1 sequence (P35348 whole entry): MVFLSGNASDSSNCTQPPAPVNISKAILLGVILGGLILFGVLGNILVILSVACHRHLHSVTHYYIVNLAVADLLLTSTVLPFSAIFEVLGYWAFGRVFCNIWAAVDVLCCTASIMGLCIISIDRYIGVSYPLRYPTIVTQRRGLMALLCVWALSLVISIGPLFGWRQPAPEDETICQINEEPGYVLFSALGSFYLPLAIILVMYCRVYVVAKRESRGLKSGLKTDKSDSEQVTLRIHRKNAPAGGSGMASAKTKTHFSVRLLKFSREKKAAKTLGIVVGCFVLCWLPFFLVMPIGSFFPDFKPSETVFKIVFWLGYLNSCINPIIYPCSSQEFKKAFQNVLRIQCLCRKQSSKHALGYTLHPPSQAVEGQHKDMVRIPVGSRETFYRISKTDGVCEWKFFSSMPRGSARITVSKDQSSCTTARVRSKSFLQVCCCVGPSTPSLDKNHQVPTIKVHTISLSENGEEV

[19] = target: T2, Alpha-2A adrenergic receptor (Homo sapiens, UniProt P08913); assay: Binding affinity to adrenergic alpha2A receptor (unknown origin)
T2 sequence (P08913 whole entry): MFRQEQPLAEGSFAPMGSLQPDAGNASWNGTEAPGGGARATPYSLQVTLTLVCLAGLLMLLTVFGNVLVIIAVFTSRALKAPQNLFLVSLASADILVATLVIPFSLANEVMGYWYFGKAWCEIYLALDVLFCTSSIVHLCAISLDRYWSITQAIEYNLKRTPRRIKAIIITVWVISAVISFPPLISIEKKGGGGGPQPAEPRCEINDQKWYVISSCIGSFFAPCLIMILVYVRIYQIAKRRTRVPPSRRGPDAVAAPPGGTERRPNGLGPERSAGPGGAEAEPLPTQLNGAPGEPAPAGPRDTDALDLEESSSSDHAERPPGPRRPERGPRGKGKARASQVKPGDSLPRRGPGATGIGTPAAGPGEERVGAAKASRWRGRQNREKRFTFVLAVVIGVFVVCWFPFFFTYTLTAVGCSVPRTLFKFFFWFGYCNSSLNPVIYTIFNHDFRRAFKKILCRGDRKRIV

Mus musculus [20] = assay: Antiobesity activity in B6.V/J ob/ob mouse assessed as inhibition of food intake at 25 mg/kg, ip measured up to 2 hrs relative to vehicle-treated control; type: functional; settings: route intraperitoneal; in short: as §2
Mus musculus [21] = assay: Antiobesity activity in B6.V/J ob/ob mouse assessed as inhibition of food intake at 25 mg/kg, ip measured up to 6 hrs relative to vehicle-treated control; type: functional; settings: route intraperitoneal; in short: as §2
Mus musculus [22] = assay: Antiobesity activity in B6.V/J ob/ob mouse assessed as change in liver weight at 5 mg/kg, po bid measured after 14 days (reference value: 3.396 +/- 0.162 g); type: functional
[23] = Cmax in Sprague-Dawley rat at 10 mg/kg, po; type: ADME, organism-based; parameters: dose 10 mg/kg, route oral; settings: in vivo; in short: as §1
Mus musculus [24] = assay: Antiobesity activity in B6.V/J ob/ob mouse assessed as change in gonadal adipose tissue weight at 5 mg/kg, po bid measured after 14 days (reference value: 3.599 +/- 0.155 g); type: functional

5-hydroxytryptamine receptor 2A, sequence (P28223 whole entry): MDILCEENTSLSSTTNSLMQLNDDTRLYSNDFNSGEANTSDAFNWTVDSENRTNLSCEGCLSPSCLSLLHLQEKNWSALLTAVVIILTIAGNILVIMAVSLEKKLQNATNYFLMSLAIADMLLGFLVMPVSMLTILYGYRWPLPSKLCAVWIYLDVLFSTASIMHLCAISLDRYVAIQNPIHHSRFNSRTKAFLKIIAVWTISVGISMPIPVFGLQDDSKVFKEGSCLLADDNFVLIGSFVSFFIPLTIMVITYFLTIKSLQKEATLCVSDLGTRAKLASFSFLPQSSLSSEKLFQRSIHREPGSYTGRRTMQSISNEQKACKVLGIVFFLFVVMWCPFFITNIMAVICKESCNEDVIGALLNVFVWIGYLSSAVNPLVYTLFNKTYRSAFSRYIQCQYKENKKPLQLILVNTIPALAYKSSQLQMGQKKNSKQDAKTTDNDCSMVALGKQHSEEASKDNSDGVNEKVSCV

Structure (SMILES): Cl.Clc1cccc(Nc2nc(Cc3ccccc3)nc3c2CCNCC3)c1
- Activity (Mus musculus [1]): 0.075 g
- Activity (Mus musculus [2]): Toxic
- Activity (Mus musculus [3]): 0.17 g
- concentration at 8 h [4]: 60 ng/mL
- bioavailability [5]: 55.1%
- inhibition in vivo at 12.5 mg/kg (Mus musculus [6]): 24.9%
- AUC(0-inf) [7]: 1050 ng·h/mL
- Activity (Mus musculus [8]): 3.475 g
- Ratio IC50 (Homo sapiens): 8.1
- dose excreted [9]: 0.03%
- half-life [10]: 2.25 h
- IC50 [11]: 0.003 µM
- concentration at 2 h [12]: 190 ng/mL
- inhibition in vivo at 12.5 mg/kg (Mus musculus [13]): 98.6%
- Activity (Mus musculus [14]): 0.04 g
- dose excreted [15]: 0.03%
- inhibition in vivo at 50 mg/kg (Mus musculus [16]): 76.6%
- inhibition in vivo at 25 mg/kg (Mus musculus [17]): 15.2%
- IC50 [18]: > 10 µM
- IC50 [19]: > 10 µM
- inhibition in vivo at 25 mg/kg (Mus musculus [20]): 99.8%
- inhibition in vivo at 25 mg/kg (Mus musculus [21]): 90.2%
- Activity (Mus musculus [22]): 3.394 g
- Cmax [23]: 70 ng/mL
- Activity (Mus musculus [24]): 3.776 g
